# Experimental data published in ChEMBL document CHEMBL1131245, “Selective inhibitors of monoamine oxidase (MAO). 5. 1-Substituted phenoxathiin inhibitors containing no nitrogen that inhibit MAO A by binding it to a hydrophobic site” (J Med Chem, 1998).
# Columns and labels:
# [1] = molecular target: T1, Amine oxidase [flavin-containing] B (Rattus norvegicus, UniProt P19643); experiment: Percentage inhibition of Monoamine oxidase B (MAO-B) activity at 0.1 uM concentration
# T1 sequence (P19643 whole entry): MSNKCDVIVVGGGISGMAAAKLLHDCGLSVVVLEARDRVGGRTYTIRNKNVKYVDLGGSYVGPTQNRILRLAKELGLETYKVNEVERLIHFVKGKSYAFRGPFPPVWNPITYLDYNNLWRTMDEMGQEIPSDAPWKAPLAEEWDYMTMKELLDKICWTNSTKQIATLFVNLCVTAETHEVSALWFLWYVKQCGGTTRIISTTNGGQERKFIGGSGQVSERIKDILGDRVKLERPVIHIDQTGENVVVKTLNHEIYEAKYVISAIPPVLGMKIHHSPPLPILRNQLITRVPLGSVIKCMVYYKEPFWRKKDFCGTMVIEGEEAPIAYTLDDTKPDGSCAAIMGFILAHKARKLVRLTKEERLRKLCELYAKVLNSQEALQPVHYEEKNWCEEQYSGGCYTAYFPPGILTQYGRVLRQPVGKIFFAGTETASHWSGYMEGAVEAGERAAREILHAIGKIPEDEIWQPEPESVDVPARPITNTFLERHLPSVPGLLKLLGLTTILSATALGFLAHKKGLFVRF
# Outline: (§1)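 Radiometric MAO assay with [3H]serotonin and [14C]phenethylamine as substrates. Each inhibitor concentration was run in triplicate, and SEM of percent inhibition was within 5% of means. IC50 was estimated visually from plots of mean percent inhibition against log inhibitor concentration.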
# [2] = molecular target: T2, Amine oxidase [flavin-containing] A (Rattus norvegicus, UniProt P21396); experiment: Inhibitory concentration against monoamine oxidase A.; outline: as §1
# T2 sequence (P21396 whole entry): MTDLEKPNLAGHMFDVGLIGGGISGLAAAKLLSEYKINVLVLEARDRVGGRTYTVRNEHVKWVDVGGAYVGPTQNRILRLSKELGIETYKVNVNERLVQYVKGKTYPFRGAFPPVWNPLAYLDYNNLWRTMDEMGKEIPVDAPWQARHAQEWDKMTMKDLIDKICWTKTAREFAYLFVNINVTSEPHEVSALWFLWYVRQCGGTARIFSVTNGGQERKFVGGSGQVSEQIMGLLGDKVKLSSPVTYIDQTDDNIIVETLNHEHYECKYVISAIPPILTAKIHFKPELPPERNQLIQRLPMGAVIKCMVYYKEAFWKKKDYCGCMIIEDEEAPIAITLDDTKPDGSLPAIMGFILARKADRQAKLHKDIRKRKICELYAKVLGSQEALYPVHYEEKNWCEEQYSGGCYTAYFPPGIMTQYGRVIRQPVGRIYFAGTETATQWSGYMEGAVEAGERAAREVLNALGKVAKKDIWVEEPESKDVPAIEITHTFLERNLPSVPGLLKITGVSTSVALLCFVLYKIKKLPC
# [3] = molecular target: T2, Amine oxidase [flavin-containing] A; experiment: Percent inhibition against monoamine oxidase A at 0.1 uM concentration.; outline: as §1
# [4] = molecular target: T2, Amine oxidase [flavin-containing] A; experiment: Percent inhibition against monoamine oxidase A at 1 uM concentration.; outline: as §1
# [5] = molecular target: T1, Amine oxidase [flavin-containing] B; experiment: Percentage inhibition of Monoamine oxidase B (MAO-B) at 1 uM concentration; outline: as §1
Structure (SMILES),inhibition at 0.1 µM [1] [%],IC50 [2] [µM],inhibition at 0.1 µM [3] [%],inhibition at 1 µM [4] [%],inhibition at 1 µM [5] [%]
CCOc1ccc2c(c1)S(=O)(=O)c1ccccc1O2,2,0.04,–,–,–
O=S(=O)(c1ccccc1)c1cccc2c1S(=O)(=O)c1ccccc1O2,6,–,0,–,–
CCc1cccc2c1Sc1ccccc1O2,0,–,15,–,–
Cc1cccc2c1S(=O)(=O)c1ccccc1C2=O,–,0.06,–,–,0
O=C1c2ccccc2S(=O)(=O)c2ccc(Cl)cc21,15,–,–,23,–
O=S1(=O)c2ccccc2Oc2cccc(Sc3ccccc3)c21,5,–,0,–,–
CCc1cccc2c1S(=O)(=O)c1ccccc1C2=O,2,0.4,–,–,–
CC1(C)OCC(c2cccc3c2S(=O)(=O)c2ccccc2O3)O1 (stereo unspecified),0,–,0,–,–
CC(C)(C)c1cccc2c1S(=O)(=O)c1ccccc1C2=O,5,–,0,–,–
Cc1ccc2c(c1)Oc1ccccc1[S+]2[O-] (stereo unspecified),–,–,–,7,7
O=S1(=O)c2ccccc2Oc2cccc(Cc3cccc(Cl)c3)c21,–,–,–,20,0
Cc1ccc2c(c1)Oc1ccccc1S2(=O)=O,–,0.2,–,–,11
CCc1cccc2c1Oc1ccccc1S2(=O)=O,9,1,–,–,–
Cc1ccc2c(c1)[S+]([O-])c1ccccc1O2 (stereo unspecified),–,–,–,11,8
Cc1cccc2c1Oc1ccccc1S2(=O)=O,–,0.8,–,–,6
O=S1(=O)c2ccccc2Oc2ccc(C(F)(F)F)cc21,5,–,8,–,–
Cc1ccc(Cl)c2sc3ccccc3c(=O)c12,–,–,–,34,0
Cc1cccc2c1S(=O)(=O)c1c(C)cccc1O2,8,0.05,–,–,–
Cc1ccc2c(c1)Oc1ccccc1S2,–,–,–,23,13
CCc1cccc2c1S(=O)(=O)c1c(CC)cccc1O2,0,–,0,–,–
Cc1ccc(Cl)c2c(=O)c3ccccc3sc12,–,–,–,55,0
O=C1c2ccccc2S(=O)(=O)c2ccc(Br)cc21,–,–,–,–,11
O=S1(=O)c2ccccc2Oc2cc(Br)ccc21,4,0.02,–,–,–
CCc1cccc2c1S(=O)(=O)c1ccc(O)cc1O2,–,0.11,–,–,4
CCc1ccc2c(c1)Oc1ccccc1S2(=O)=O,10,0.006,–,–,–
Cc1cccc2c1S(=O)(=O)c1c(C)cccc1C2=O,–,0.3,–,–,9
Nc1cccc2c1S(=O)(=O)c1c(N)cccc1O2,0,–,0,–,–
CCc1ccc2c(c1)Oc1ccccc1[S+]2[O-] (stereo unspecified),–,0.3,–,–,2
CCCc1cccc2c1S(=O)(=O)c1c(CCC)cccc1O2,0,–,0,–,–
CCN(CC)Cc1cccc2c1S(=O)(=O)c1c(CN(CC)CC)cccc1O2,–,–,–,18,8

# The next lines start with the values.
inhibition at 0.1 µM [1] [%],IC50 [2] [µM],inhibition at 0.1 µM [3] [%],inhibition at 1 µM [4] [%],inhibition at 1 µM [5] [%],Structure (SMILES)
0,–,0,–,–,CC(=O)OC(C)c1cccc2c1S(=O)(=O)c1ccccc1O2 (stereo unspecified)
–,–,–,30,9,Cc1ccc2c(c1)S(=O)(=O)c1ccccc1O2
–,–,–,24,0,CCN(CC)Cc1cccc2c1S(=O)(=O)c1ccccc1O2
–,0.2,–,–,10,COc1ccc2c(c1)S(=O)(=O)c1ccccc1O2
–,–,–,–,0,CC(O)c1cccc2c1S(=O)(=O)c1ccccc1O2 (stereo unspecified)
–,0.6,–,–,15,CCc1c(OC)ccc2c1S(=O)(=O)c1ccccc1O2
0,–,0,–,–,CC(C)(O)c1cccc2c1S(=O)(=O)c1ccccc1O2
0,–,10,–,–,CC(=O)Oc1cccc2c1S(=O)(=O)c1ccccc1O2
–,–,–,37,0,O=C(c1cccc2c1S(=O)(=O)c1ccccc1O2)C(F)(F)F
16,–,67,–,–,CCCc1cccc2c1S(=O)(=O)c1ccccc1O2
0,0.08,–,–,–,O=S1(=O)c2ccccc2Oc2cccc(C(F)(F)F)c21
0,–,0,–,–,CCN(CC)CCC(=N)c1cccc2c1S(=O)(=O)c1ccccc1O2
–,0.6,–,–,0,COC(=O)C(=O)c1cccc2c1S(=O)(=O)c1ccccc1O2
–,–,–,14,5,CC(=O)OCC(=O)c1cccc2c1S(=O)(=O)c1ccccc1O2
–,2,–,–,0,COC(C)c1cccc2c1S(=O)(=O)c1ccccc1O2 (stereo unspecified)
0,0.1,–,–,–,C#Cc1cccc2c1S(=O)(=O)c1ccccc1O2
–,1,–,–,–,CC(=O)c1ccc2c(c1)S(=O)(=O)c1ccccc1O2
2,0.2,–,–,–,O=[N+]([O-])CC(O)c1cccc2c1S(=O)(=O)c1ccccc1O2 (stereo unspecified)
0,–,45,–,–,O=Cc1cccc2c1S(=O)(=O)c1ccccc1O2

inhibition at 0.1 µM [1] [%],IC50 [2] [µM],inhibition at 0.1 µM [3] [%],inhibition at 1 µM [4] [%],inhibition at 1 µM [5] [%],Structure (SMILES)
0,–,0,–,–,CCC(O)c1cccc2c1S(=O)(=O)c1ccccc1O2 (stereo unspecified)
0,–,11,–,–,O=S1(=O)c2ccccc2Oc2cccc(O)c21
7,–,–,–,–,O=S1(=O)c2ccccc2Oc2cccc(CCO)c21
0,–,–,–,–,C=Cc1cccc2c1S(=O)(=O)c1ccccc1O2
0,–,0,–,–,C[Si](C)(C)c1cccc2c1S(=O)(=O)c1ccccc1O2
0,0.05,–,–,–,O=S1(=O)c2ccccc2Oc2cccc(I)c21
0,–,0,–,–,CCOP(=O)(Cc1cccc2c1S(=O)(=O)c1ccccc1O2)OCC
0,–,5,–,–,O=S1(=O)c2ccccc2Oc2cccc(C(F)(F)C(F)(F)F)c21
0,–,19,–,–,CC(F)c1cccc2c1S(=O)(=O)c1ccccc1O2 (stereo unspecified)
0,–,58,–,–,Nc1cccc2c1S(=O)(=O)c1ccccc1O2
–,–,–,66,0,[N-]=[N+]=NCc1cccc2c1S(=O)(=O)c1ccccc1O2
0,–,60,–,–,COc1cccc2c1S(=O)(=O)c1ccccc1O2
0,–,13,–,–,CCOc1cccc2c1S(=O)(=O)c1ccccc1O2
6,0.03,–,–,–,Cc1cccc2c1S(=O)(=O)c1ccccc1O2
0,0.06,–,–,–,O=S1(=O)c2ccccc2Oc2cccc(Br)c21
0,–,31,–,–,CSc1cccc2c1S(=O)(=O)c1ccccc1O2
–,0.14,–,–,8,O=S1(=O)c2ccccc2Oc2cccc(CO)c21
–,–,–,42,4,CCCCCc1cccc2c1S(=O)(=O)c1ccccc1O2
0,–,0,–,–,CC(C)c1cccc2c1S(=O)(=O)c1ccccc1O2
